Key:
[1] = molecular target: T1, Human immunodeficiency virus type 1 reverse transcriptase (Human immunodeficiency virus 1, UniProt Q72547); experiment: Tested for the inhibition of mutant type (Cys181) HIV-1 (IIIB) RT
[2] = system: MT4; experiment: Inhibition of HIV-1(IIIB) variants (Ile100/Cys181) in HIV-1 MT-4 cells; assay type: functional; details: Homo sapiens, read-out: ED50 (the source's name)
How it was run: (§1)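 MT-4 cells (human T cell line) in RPMI 1640 with 10% fetal calf serum, penicillin and streptomycin, seeded at 2 × 10⁴ cells/well. Infected with 10-20 TCID₅₀ of mutant HIV-1 IIIB per well, with the compound added at different concentrations. Incubated at 37 °C in CO₂. Cell viability read by XTT dye at day 5 or 6. Activity taken as the reduction in viral cytopathic effect, given as ED₅₀. Mutants were raised by passage in stepwise increasing concentrations of non-nucleoside RT inhibitors.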

[3] = system: MT4; experiment: Inhibition of mutant type (Ile100) HIV-1 (IIIB) replication in MT-4 cells; assay type: functional; details: Homo sapiens, read-out: ED50 (the source's name); how it was run: as §1
[4] = molecular target: T1, Human immunodeficiency virus type 1 reverse transcriptase; experiment: Tested for the inhibition of mutant type (Ile100) HIV-1 (IIIB) RT
[5] = system: MT4; experiment: Inhibition of HIV-1(IIIB) variants (Ile100/Asn103) in HIV-1 MT-4 cells; assay type: functional; details: Homo sapiens, read-out: ED50 (the source's name); how it was run: as §1
[6] = molecular target: T1, Human immunodeficiency virus type 1 reverse transcriptase; experiment: Tested for the inhibition of wild type HIV-1 (IIIB) RT
[7] = system: MT4; experiment: Inhibition of mutant type (Cys181) HIV-1 (IIIB) replication in MT-4 cells; assay type: functional; details: Homo sapiens, read-out: ED50 (the source's name); how it was run: as §1
[8] = system: MT4; experiment: Tested for the inhibition of wild type HIV-1 (IIIB) replication in MT-4 cells; assay type: functional; details: Homo sapiens, read-out: ED50 (the source's name)
How it was run: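 MT-4 human T cells in RPMI 1640 with 10% fetal calf serum, penicillin and streptomycin, seeded at 2 × 10⁴ cells/well and infected with 10-20 TCID₅₀ HIV-1 IIIB per well. Compounds were added over a concentration range and cultures kept at 37 °C in CO₂. Viability was read by XTT at day 5 or 6, and activity was taken as reduction of viral cytopathic effect.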

[9] = system: MT4; experiment: Inhibition of HIV-1(IIIB) variants (Ile100/Cys181 in HIV-1 MT-4 cells; assay type: functional; details: Homo sapiens, read-out: ED50 (the source's name); how it was run: as §1
[10] = system: MT4; experiment: Inhibition of HIV-1(IIIB) variants (Ile100/Cys 181) in HIV-1 MT-4 cells; assay type: functional; details: Homo sapiens, read-out: ED50 (the source's name); how it was run: as §1

Compound | IC50 [1] [nM] | EC50 [2] [nM] | EC50 [3] [nM] | IC50 [4] [nM] | EC50 [5] [nM] | IC50 [6] [nM] | EC50 [7] [nM] | EC50 [8] [nM] | EC50 [9] [nM] | EC50 [10] [nM]
COc1ccc(F)c(CC/N=C(\S)Nc2ccc(Br)cn2)c1C#N | 50 | > 10000 | 250 | 50 | > 10000 | 1 | 40 | 3 | – | –
O=C1c2ccccc2C(=O)N1CCNC(=S)Nc1ccc(Cl)cn1 | 130 | – | 200 | 280 | > 10000 | 1 | 40 | 5 | 15000 | –
CN(C)c1ccc(CC/N=C(\S)Nc2ccc(Br)cn2)c(F)c1C#N | 110 | – | 150 | 210 | 5500 | 8 | 20 | 13 | 7500 | –
COc1ccc(OC)c(CCNC(=S)Nc2ccc(Cl)cn2)c1F | 54 | 1000 | 9 | 80 | 1000 | 1 | 3 | 2 | – | –
N#Cc1ccc(F)c(CC/N=C(\S)Nc2ccc(Cl)cn2)c1F | 90 | – | 800 | 400 | > 10000 | 9 | 50 | 6 | – | > 10000
COc1ccc(F)c(F)c1CCNC(=S)Nc1ccc(Br)cn1 | 4 | – | 600 | 50 | > 10000 | 3 | 40 | 7 | > 10000 | –
CCOc1ccc(OC)c(CCNC(=S)Nc2ccc(Cl)cn2)c1F | 34 | > 10000 | 90 | 160 | > 10000 | 5 | 9 | 5 | – | –
CCOc1ccc(F)c(F)c1CCNC(=S)Nc1ccc(Br)cn1 | 10 | > 10000 | 1500 | 20 | > 10000 | 5 | 200 | 7 | – | –
